Experimental findings from ChEMBL document CHEMBL1138621, “Inhibition of tRNA-dependent ligase MurM from Streptococcus pneumoniae by phosphonate and sulfonamide inhibitors” (Bioorg Med Chem, 2009) are described below.

The source made the active and inactive calls. The calls are words filed in the database; no cut-off is given here.

In assay [1] the test system is Streptococcus pneumoniae. Kind of assay: Inhibition of penicillin-resistant Streptococcus pneumoniae 159 recombinant MurM at 1 mM by liquid scintillation counting.
The target of assay [2] is T1, Serine--tRNA ligase (Streptococcus pneumoniae serotype 4 (strain ATCC BAA-334 / TIGR4)) (UniProt Q97SG0).
T1 sequence (whole entry): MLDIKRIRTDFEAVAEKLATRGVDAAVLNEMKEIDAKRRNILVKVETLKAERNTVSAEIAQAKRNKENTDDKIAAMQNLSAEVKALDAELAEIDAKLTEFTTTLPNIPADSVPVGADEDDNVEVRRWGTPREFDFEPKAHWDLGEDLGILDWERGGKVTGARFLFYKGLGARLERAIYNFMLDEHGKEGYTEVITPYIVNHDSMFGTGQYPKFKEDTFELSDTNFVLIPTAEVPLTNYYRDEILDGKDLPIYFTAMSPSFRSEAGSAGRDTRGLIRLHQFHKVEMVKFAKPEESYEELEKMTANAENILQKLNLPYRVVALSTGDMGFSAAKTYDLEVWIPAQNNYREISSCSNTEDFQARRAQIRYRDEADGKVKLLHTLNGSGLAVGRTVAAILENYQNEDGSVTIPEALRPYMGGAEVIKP
Kind of assay: Inhibition of Streptococcus pneumoniae seryl tRNA synthetase expressed in Escherichia coli BL21 (DE3) assessed as formation of [3H]seryl tRNA at 100 uM.

Assay [3] concerns the target T2, Alanine--tRNA ligase (Streptococcus pneumoniae serotype 4 (strain ATCC BAA-334 / TIGR4)) (UniProt Q97Q48).
T2 sequence (whole entry): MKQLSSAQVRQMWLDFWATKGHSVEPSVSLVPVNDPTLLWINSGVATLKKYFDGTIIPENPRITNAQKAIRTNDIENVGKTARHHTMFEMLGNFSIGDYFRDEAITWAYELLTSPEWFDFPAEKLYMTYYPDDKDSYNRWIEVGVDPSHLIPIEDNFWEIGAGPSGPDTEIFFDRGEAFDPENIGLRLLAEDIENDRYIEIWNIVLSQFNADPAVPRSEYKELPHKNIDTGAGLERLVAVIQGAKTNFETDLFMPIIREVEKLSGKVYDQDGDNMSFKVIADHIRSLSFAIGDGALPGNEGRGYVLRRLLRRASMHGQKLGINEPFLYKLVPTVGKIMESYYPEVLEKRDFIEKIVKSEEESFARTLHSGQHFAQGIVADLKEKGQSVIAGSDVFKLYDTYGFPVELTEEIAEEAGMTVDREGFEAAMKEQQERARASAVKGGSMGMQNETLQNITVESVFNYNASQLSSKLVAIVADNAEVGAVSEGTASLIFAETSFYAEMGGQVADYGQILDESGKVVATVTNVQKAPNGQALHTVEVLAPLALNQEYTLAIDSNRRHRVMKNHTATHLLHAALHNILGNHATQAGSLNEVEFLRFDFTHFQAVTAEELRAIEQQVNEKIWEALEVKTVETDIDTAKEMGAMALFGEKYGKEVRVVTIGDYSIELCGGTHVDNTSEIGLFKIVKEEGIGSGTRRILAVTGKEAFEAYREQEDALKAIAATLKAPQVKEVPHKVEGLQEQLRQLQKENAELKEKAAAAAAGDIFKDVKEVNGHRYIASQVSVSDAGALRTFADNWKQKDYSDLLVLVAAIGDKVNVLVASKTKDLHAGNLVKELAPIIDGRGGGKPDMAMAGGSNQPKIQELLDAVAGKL
Kind of assay: Inhibition of Streptococcus pneumoniae alanyl tRNA synthetase expressed in Escherichia coli BL21 (DE3) assessed as formation of [3H]alanyl tRNA at 100 uM.

Assay [4] deals with T1, Serine--tRNA ligase (Streptococcus pneumoniae serotype 4 (strain ATCC BAA-334 / TIGR4)). Kind of assay: Inhibition of Streptococcus pneumoniae seryl tRNA synthetase expressed in Escherichia coli BL21 (DE3) assessed as formation of [3H]seryl tRNA at 1 mM.
The test system of assay [5] is Staphylococcus aureus. Kind of assay: Antimicrobial activity against methicillin-susceptible Staphylococcus aureus expressing femABX gene at 1 to 5 mM by NCCLS method. The format is functional, organism-based. In short, it runs like this:
(§1)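 Growth inhibition in liquid culture per NCCLS protocol, compounds at 1–5 mM final concentration; strains tested: S. pneumoniae 159 and pn16, S. aureus MRSA and MSSA, E. faecalis, M. flavus, E. coli.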

A further assay deals with Micrococcus flavus. Kind of assay: Antimicrobial activity against Micrococcus flavus expressing femABX gene at 1 to 5 mM by NCCLS method. The format is functional, organism-based. In short, it runs like this: as §1
The next assay relates to Enterococcus faecalis. Kind of assay: Antimicrobial activity against Enterococcus faecalis expressing femABX gene at 1 to 5 mM by NCCLS method. The format is functional, organism-based. The essentials:
as §1

In assay [6] the target is T2, Alanine--tRNA ligase (Streptococcus pneumoniae serotype 4 (strain ATCC BAA-334 / TIGR4)). Kind of assay: Inhibition of Streptococcus pneumoniae alanyl tRNA synthetase expressed in Escherichia coli BL21 (DE3) assessed as formation of [3H]alanyl tRNA at 1 mM.
The test system of assay [7] is Staphylococcus aureus. Kind of assay: Antimicrobial activity against methicillin-resistant Staphylococcus aureus expressing femABX gene at 1 to 5 mM by NCCLS method. The format is functional, organism-based. The essentials: as §1
Assay [8] in a line: Inhibition of penicillin-resistant Streptococcus pneumoniae 159 recombinant MurM by liquid scintillation counting.
For assay [9], the system named is Streptococcus pneumoniae. Kind of assay: Antibacterial activity against penicillin- resistant Streptococcus pneumoniae 159 at 1 mM by NCCLS method. The format is functional, organism-based. The essentials:
as §1

Broadly, the inhibition is the drop in the measured response relative to a control, in per cent. Turning to `CC(NC(=O)OCc1ccccc1)P(=O)(O)O[C@H]1C[C@H](n2cnc3c(NC(=O)c4ccccc4)ncnc32)O[C@@H]1CO[Si](C)(C)C(C)(C)C` (stereo partly specified), in the assay with Streptococcus pneumoniae [1], the inhibition came out at 0%. For `CC(N)P(=O)(O)O[C@H]1C[C@H](n2cnc3c(N)ncnc32)O[C@@H]1CO[Si](C)(C)C(C)(C)C` (stereo partly specified), in the assay on Streptococcus pneumoniae [1], the inhibition worked out at 0%.

For the compound `COCCOP(=O)(NCCCC[C@H](NC(=O)OC(C)(C)C)C(=O)OC)C(C)NC(=O)OCc1ccccc1` (stereo partly specified), the outcome in the assay with Streptococcus pneumoniae [1] was inactive. With `COc1ccc(C[C@H](N)C(=O)N[C@H]2[C@@H](O)[C@H](n3cnc4c(N(C)C)ncnc43)O[C@@H]2CO)cc1`, in the assay on Streptococcus pneumoniae [1], the inhibition stood at 0%. What is called IC50 is the concentration that gives 50% inhibition. For the compound `CC(N)P(=O)(O)O[C@H]1C[C@H](n2cnc3c(N)ncnc32)O[C@@H]1CO` (stereo partly specified), the inhibition entry in [2] and in assay [3] was “inactive” throughout. For the same compound, the inhibition in assay [4] turned out to be 28%; in the assay on Streptococcus pneumoniae [1], 95%; in assay [6], 22%. Further, the outcome in the assay with Staphylococcus aureus [5], with Micrococcus flavus, in the assay with Enterococcus faecalis and with Staphylococcus aureus [7] was inactive. Besides, in assay [8] (read-out: IC50), the IC50 came out at 100 µM. Besides, the “growth inhibition (GI)” value in the assay with Streptococcus pneumoniae [9] was “inactive”. For `Nc1ncnc2c1ncn2[C@H]1C[C@H](O)[C@@H](CO)O1`, the inhibition in the assay with Streptococcus pneumoniae [1] worked out at 13%. In the case of `CCCCOP(=O)(NCCC)C(C)NC(=O)OCc1ccccc1` (stereo unspecified), in the assay with Streptococcus pneumoniae [1], the result was inactive.

In the case of `COC(=O)[C@H](CCCCNP(=O)(OC)C(NC(=O)OCc1ccccc1)c1ccccc1)NC(=O)OC(C)(C)C` (stereo partly specified), the result in the assay on Streptococcus pneumoniae [1] was inactive. On to `CCCNP(=O)(OC)C(C)NC(=O)OCc1ccccc1` (stereo unspecified), for which the result in the assay with Streptococcus pneumoniae [1] was inactive. On to `COC(=O)[C@H](CCCCNP(=O)(OC)C(C)NC(=O)OCc1ccccc1)NC(=O)OC(C)(C)C` (stereo partly specified), for which, in the assay with Streptococcus pneumoniae [1], the outcome was inactive. In the case of `CC(NC(=O)OCc1ccccc1)P(=O)(O)O[C@H]1C[C@H](n2cnc3c(N)ncnc32)O[C@@H]1CO[Si](C)(C)C(C)(C)C` (stereo partly specified), in the assay on Streptococcus pneumoniae [1], the inhibition was determined as 0%. With `CCCCOP(=O)(NCCCC[C@H](NC(=O)OC(C)(C)C)C(=O)OC)C(C)NC(=O)OCc1ccccc1` (stereo partly specified), in the assay with Streptococcus pneumoniae [1], the outcome was inactive.

In the case of `CC(N)P(=O)(O)O[C@H]1[C@@H](O)[C@H](n2cnc3c(N)ncnc32)O[C@@H]1CO` (stereo partly specified), in assay [8], the half-inhibitory concentration (IC50) entry was “Not Active”. Regarding `CC(N)P(=O)(O)O[C@@H]1[C@H](O)[C@@H](CO)O[C@H]1n1cnc2c(N)ncnc21` (stereo partly specified), the inhibition in the assay with Streptococcus pneumoniae [1] amounted to 55%. In addition, in assay [8] (read-out: IC50), the IC50 is 780 µM.

With `CCCNP(=O)(OCCOC)C(C)NC(=O)OCc1ccccc1` (stereo unspecified), in the assay with Streptococcus pneumoniae [1], the outcome was inactive. Regarding `CNC(=O)OC[C@H]1O[C@@H](n2cnc3c(N)ncnc32)C[C@@H]1OP(=O)(O)C(C)N` (stereo partly specified), the inhibition in the assay with Streptococcus pneumoniae [1] came to 3%. Turning to `CCCNP(=O)(OC)C(CC)NC(=O)OCc1ccccc1` (stereo unspecified), the outcome in the assay on Streptococcus pneumoniae [1] was inactive.

For the compound `CC(NC(=O)OCc1ccccc1)P(=O)(O)O[C@H]1C[C@H](n2cnc3c(N)ncnc32)O[C@@H]1CO` (stereo partly specified), in the assay on Streptococcus pneumoniae [1], the inhibition worked out at 0%. As for `Nc1ncnc2c1ncn2[C@H]1C[C@H](OP(=O)(O)O)[C@@H](CO)O1`, the inhibition in the assay with Streptococcus pneumoniae [1] amounted to 15%. Take `CCCNP(=O)(OC)C(NC(=O)OCc1ccccc1)c1ccccc1` (stereo unspecified): the result with Streptococcus pneumoniae [1] was inactive.
